Measurements from different studies.
Lines come from different studies, so protocols differ.
ache: Acetylcholinesterase (ache, Electrophorus electricus, UniProt O42275)
STK17B: Serine/threonine-protein kinase 17B (STK17B, Homo sapiens, UniProt O94768)
STK32A: Serine/threonine-protein kinase 32A (STK32A, Homo sapiens, UniProt Q8WU08)

`O[C@@H]1[C@H](O)CO[C@H]1n1cnc2c(NCc3cccc(Cl)c3)ncnc21` gave an inhibition of 35% (Adenosine receptor A1 (ADORA1, Homo sapiens, UniProt P30542); ligand displacement, radioligand; 10 µM, cell membranes).
For `COc1cc2c(cc1OC)C(=O)N(Cc1cnc3c(c1)OCCN3C)C2`, the inhibition was 1.71% (ache; enzyme activity, inhibitor; 1 µM).
With `NS(=O)(=O)c1ccc(CNc2ccnc(Nc3cccc(NC(=O)N4CCCC4)c3)n2)cc1` the remaining activity was 96% (STK17B; enzyme activity, inhibitor, radiometric; 1 µM).
`Cn1c2c(Cl)c(Cl)ccc2c2cc[nH]c(=O)c21` has a ΔTm of -0.4 °C (STK32A; thermal stability, DSF; 10 µM).
`O=C(NCCCNc1nc(Nc2cccc(CN3CCOCC3)c2)ncc1C1CC1)C1CCC1` has a remaining activity of 7% (STK17B; enzyme activity, inhibitor, radiometric; 1 µM).
With `COC(=O)C(C)Oc1ccc2c(C)cc(=O)oc2c1` (centres unmarked) the remaining activity was 82.8% (Aldehyde dehydrogenase 1A1 (ALDH1A1, Homo sapiens, UniProt P00352, N121S); enzyme activity, inhibitor, absorbance; 10 µM).
With `CN1CCc2cc(Nc3ncc(C4CC4)c(NCCCNC(=O)C4CCC4)n3)ccc2C1` the remaining activity was 4% (STK17B; enzyme activity, inhibitor, radiometric; 1 µM).
The ΔTm of `N#CC1c2c([nH]c3c(Cl)c(Cl)ccc23)C(=O)NC12CCCCC2` (racemic) is reported as 0.1 °C (STK32A; thermal stability, DSF; 10 µM).
The inhibition of `COc1cc2c(cc1OC)C(=O)N(CC1CCN(Cc3ccsc3)CC1)C2` is reported as 13.9% (ache; enzyme activity, inhibitor; 1 µM).
The remaining activity of `Brc1cnc(Nc2cccc(CN3CCOCC3)c2)nc1NCCc1c[nH]cn1` is reported as 4% (STK17B; enzyme activity, inhibitor, radiometric; 1 µM).
`COc1cc2c(cc1OC)C(=O)N(Cc1ccc(F)nc1)C2` gave an inhibition of -1.57% (ache; enzyme activity, inhibitor; 1 µM).
`NS(=O)(=O)c1ccc(CNc2nc(Nc3cccc(NC(=O)N4CCCC4)c3)ncc2C2CC2)cc1` gave a remaining activity of 77% (STK17B; enzyme activity, inhibitor, radiometric; 1 µM).
The inhibition of `COc1nccc(CN2Cc3cc(OC)c(OC)cc3C2=O)n1` is reported as -0.39% (ache; enzyme activity, inhibitor; 1 µM).
`O=C(NCCCNc1ccnc(Nc2cccc(NC(=O)N3CCCC3)c2)n1)C1CCC1` has a remaining activity of 17% (STK17B; enzyme activity, inhibitor, radiometric; 1 µM).
For `Cn1c2c(c3ccc(Cl)c(Cl)c31)C(C#N)C1(CCCC1)NC2=O` (centres unmarked), the ΔTm was -0.2 °C (STK32A; thermal stability, DSF; 10 µM).
`N#Cc1ccc(/C=C/CN(CC[C@H](N)C(=O)O)C[C@H]2O[C@@H](n3cnc4c(N)ncnc43)[C@H](O)[C@@H]2O)cc1` has an activity vs control of 100% (Histone-arginine methyltransferase CARM1 (CARM1, Homo sapiens, UniProt Q86X55); enzyme activity, inhibitor; 1 µM).
For `COc1cc2c(cc1OC)C(=O)N(CC1CCN(Cc3ccccn3)CC1)C2`, the inhibition was 8.01% (ache; enzyme activity, inhibitor; 1 µM).
The remaining activity of `CC(C)(C)c1nc2c(s1)c1nc(N)ncc1c1ccc(NS(=O)(=O)c3c(F)cccc3F)c(F)c12` is reported as 90% (Ribosomal protein S6 kinase beta-2 (RPS6KB2, Homo sapiens, UniProt Q9UBS0); enzyme activity, inhibitor, radiometric; 1 µM).
For `COc1cc2c(cc1OC)C(=O)N(Cc1ccccn1)C2`, the inhibition was 4.59% (ache; enzyme activity, inhibitor; 1 µM).
`NS(=O)(=O)c1ccc(CNc2ccnc(Nc3cccc(CN4CCOCC4)c3)n2)cc1` has a remaining activity of 96% (STK17B; enzyme activity, inhibitor, radiometric; 1 µM).
With `CC(C)(C)c1nc(-c2cccc(NS(=O)(=O)c3c(F)cccc3F)c2F)c(-c2ccnc(N)n2)s1` the remaining activity was 92% (Mitogen-activated protein kinase kinase kinase 21 (MAP3K21, Homo sapiens, UniProt Q5TCX8); enzyme activity, inhibitor, radiometric; 1 µM).
`FC(F)(F)Oc1cccc(-c2cnc3ccc(-c4ccncc4)nn23)c1` gave an activity vs control of 39% (Mitogen-activated protein kinase kinase kinase kinase 3 (MAP4K3, Homo sapiens, UniProt Q8IVH8); enzyme activity, inhibitor, radiometric; 5 µM).
For `O=C(NCCCNc1nc(Nc2cccc(NC(=O)N3CCCC3)c2)ncc1C1CC1)C1CCC1`, the remaining activity was 3% (STK17B; enzyme activity, inhibitor, radiometric; 1 µM).
For `CCCCCCCOc1ccc(CCC(N)(CO)COP(=O)(O)O)cc1C(F)(F)F` (centres unmarked), the Emax was 92% (Sphingosine 1-phosphate receptor 1 (S1PR1, Homo sapiens, UniProt P21453); calcium signal, agonist, fluorescence).
For `COc1cc2c(cc1OC)C(=O)N(CC1CCN(Cc3cccc(C#N)c3)CC1)C2`, the inhibition was 4.99% (ache; enzyme activity, inhibitor; 1 µM).
`CCCOc1ccc(OC)c(F)c1C(=O)c1ccc(C(=O)N[C@@H]2CNC[C@H]2NC(=O)c2ccc3[nH]ncc3c2)cc1` has a remaining activity of 44% (RAC-gamma serine/threonine-protein kinase (AKT3, Homo sapiens, UniProt Q9Y243); enzyme activity, inhibitor; 0.5 µM).
